The test system of experiment [1] is Human immunodeficiency virus 1. Put plainly: Antiviral activity against HIV1 Y188L mutant strain infected MT4 cells by MTT method. The format is functional, organism-based. The following applies: Human immunodeficiency virus 1, Y188L, MT4. A general note: Tetrazolium dyes change colour on reduction, which living cells bring about.
Experiment [2] addresses Human immunodeficiency virus type 1 reverse transcriptase (Human immunodeficiency virus 1) (UniProt Q72547).
In experiment [3] the test system is Human immunodeficiency virus 1. Nature of the experiment: Antiviral activity against HIV1 K103N mutant strain infected MT4 cells by MTT method at 62 uM. Format: functional. The following applies: Human immunodeficiency virus 1, K103N. The gist of the method:
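MT-4 cells infected with the mutant HIV-1 strain and treated with compound. Viable cells were measured by MTT colorimetric assay on day 5 post-infection. The value is the percent inhibition of HIV-induced cell death at the stated micromolar concentration. Values are the mean of at least two experiments.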

Experiment [4] concerns Human immunodeficiency virus 1. Put plainly: Antiviral activity against HIV1 IRLL98 mutant strain infected MT4 cells by MTT method. The note with it: Human immunodeficiency virus 1, IRLL98, MT4. Format: functional, organism-based. The gist of the method: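 MT-4 cells infected with the HIV-1 mutant strain, or mock-infected for cytotoxicity, in the presence of a range of drug concentrations. Viable cells were counted by MTT colorimetric assay on day 5 post-infection. EC50 is the concentration that blocks 50% of HIV-induced cell death. Values are the mean of at least two experiments. IRLL98 carries RT mutations K101Q, Y181C and G190A, plus NRTI mutations.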

In experiment [5] the test system is Human immunodeficiency virus 1. Nature of the experiment: Antiviral activity against wild type HIV1 NL4-3 infected MT4 cells by MTT method. Format: functional, organism-based. The note with it: Human immunodeficiency virus 1, NL4-3, MT4. The gist of the method: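 MT-4 lymphoid cells infected with HIV-1 NL4-3 in the presence of graded drug concentrations. Viable cells counted by MTT colorimetric assay at day 5 post-infection. EC50 is the concentration protecting 50% of cells from HIV-induced death. Mean of at least two experiments.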

Experiment [6] relates to Human immunodeficiency virus type 1 reverse transcriptase (Human immunodeficiency virus 1), Q72547 [K103N]. Put plainly: Inhibition of K103N mutant HIV1 reverse transcriptase by [3H]dTTP poly(rA)/oligo(dT) incorporation at 400 uM. Summed up:
(§1)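 RNA-dependent DNA polymerase assay of recombinant RT at 5–10 nM. Template: poly(rA)/oligo(dT) (0.3 μM 3'-OH ends) with 10 μM [3H]-dTTP. Run 10 min at 37 °C with increasing inhibitor. TCA-precipitated product was counted on GF/C filters. Highest concentration tested was 400 μM.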

Experiment [7] relates to MT4. Put plainly: Cytotoxicity against MT4 cells by MTT method. The note with it: Homo sapiens. The format is functional. Summed up:
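Mock-infected MT-4 cells exposed to graded drug concentrations. Viability assessed by MTT colorimetric method at day 5. CC50 is the concentration causing 50% death of noninfected cells. Mean of at least two experiments.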

Experiment [8] deals with Human immunodeficiency virus type 1 reverse transcriptase (Human immunodeficiency virus 1), Q72547 [Y181I]. Nature of the experiment: Inhibition of Y181I mutant HIV1 reverse transcriptase by [3H]dTTP poly(rA)/oligo(dT) incorporation at 400 uM. Summed up: as §1
The test system of experiment [9] is MT4. Put plainly: Cytotoxicity against MT4 cells by MTT method at 11 uM. The format is functional, Homo sapiens.
For experiment [10], the system named is Human immunodeficiency virus 1. Nature of the experiment: Antiviral activity against wild type HIV1 NL4-3 infected MT4 cells by MTT method at 2.3 uM. The format is functional. The following applies: Human immunodeficiency virus 1, NL4-3, MT4. Summed up:
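MT-4 cells infected with HIV-1 NL4-3 and exposed to drug. Viable cells measured by MTT assay at day 5 post-infection. Result given as percent inhibition of HIV-induced cell death at the stated micromolar concentration. Mean of at least two experiments.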

Experiment [11] concerns Human immunodeficiency virus 1. Put plainly: Antiviral activity against HIV1 K103N mutant strain infected MT4 cells by MTT method. The format is functional, organism-based. The note with it: Human immunodeficiency virus 1, K103N.
Experiment [12] addresses Human immunodeficiency virus type 1 reverse transcriptase (Human immunodeficiency virus 1) (UniProt Q72547). Nature of the experiment: Inhibition of wild type HIV1 reverse transcriptase by [3H]dTTP poly(rA)/oligo(dT) incorporation at 400 uM. The gist of the method:
as §1

Each structure is given as a SMILES string. Calls of active or inactive are those of the source. The calls are words filed in the database; no cut-off is given here. Where only a bound is given, the exact number is not on record here.

These results are taken from ChEMBL document CHEMBL1141224, “Parallel solution-phase and microwave-assisted synthesis of new S-DABO derivatives endowed with subnanomolar anti-HIV-1 activity” (J Med Chem, 2005).

As usually defined, the EC50 is the concentration giving half of the maximal effect. For orientation: inhibition means the share of the control response that was lost under treatment. Higher therefore signals a response far below the control. Usually CC50 stands for the concentration that lowers cell viability or growth by half. Take `Cc1c(O)nc(SCc2ccc(C(C)C)cc2)nc1Cc1c(F)cccc1F`: the EC50 in [1] is greater than 62 µM; in experiment [4], 16 µM; in experiment [5] it was 0.58 µM. For the same compound, in experiment [2], the ID50 stood at 3 µM. In addition, in experiment [3], the inhibition at 62 µM is 33%. Besides, the ID50 result in experiment [6] and in [8] was “inactive” throughout. The same compound came in with a CC50 with MT4 [7] greater than 62 µM.

With `Cc1c(O)nc(SCc2ccc(C(C)C)cc2)nc1Cc1c(Cl)cccc1Cl`, the EC50 is greater than 58 µM in experiment [1], greater than 57 µM in experiment [4] and greater than 58 µM in experiment [11]. In the experiment on MT4 [9], this compound registered an Activity of 45%. The inhibition at 2.3 µM in [10] was 35%. Also, the ID50 entry in experiment [6], in [12] and in experiment [8] was “inactive” in each case.
